pIC50: −log10 of the molar value. Calls of active or inactive are those of the source. The rule behind the calls is not given here.
Experiments:
[1] = target: T1, Acetylcholinesterase (Rattus norvegicus, UniProt P37136); test: Inhibition of AchE in rat cortex by Ellman's method
T1 sequence (P37136 whole entry): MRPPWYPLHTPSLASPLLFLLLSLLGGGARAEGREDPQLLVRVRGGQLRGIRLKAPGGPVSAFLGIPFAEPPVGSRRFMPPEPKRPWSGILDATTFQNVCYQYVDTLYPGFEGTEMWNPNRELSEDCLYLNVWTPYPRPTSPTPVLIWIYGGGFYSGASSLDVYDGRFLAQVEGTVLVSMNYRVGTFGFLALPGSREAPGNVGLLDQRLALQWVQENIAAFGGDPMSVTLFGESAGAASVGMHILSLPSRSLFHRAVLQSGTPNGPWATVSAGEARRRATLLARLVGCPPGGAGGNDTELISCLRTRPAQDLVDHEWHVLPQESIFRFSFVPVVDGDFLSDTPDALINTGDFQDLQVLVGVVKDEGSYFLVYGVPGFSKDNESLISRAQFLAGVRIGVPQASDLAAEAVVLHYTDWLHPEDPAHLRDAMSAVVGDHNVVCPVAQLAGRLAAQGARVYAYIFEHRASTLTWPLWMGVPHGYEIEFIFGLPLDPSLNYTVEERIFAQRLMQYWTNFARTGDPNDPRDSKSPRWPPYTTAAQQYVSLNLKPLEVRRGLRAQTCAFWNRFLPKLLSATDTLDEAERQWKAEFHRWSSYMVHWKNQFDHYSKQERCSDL

[2] = target: Butyrylcholinesterase (Rattus norvegicus, UniProt Q9JKC1); test: Inhibition of BuchE in rat serum by Ellman's method; assay type: cell-free
Summary of the method: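 Modified Ellman assay with rat serum as BuChE source. Mixture of butyrylthiocholine iodide, sodium phosphate buffer pH 7.4, serum and tested compound at different concentrations, incubated 37 °C for 15 min.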

[3] = species on record: Rattus norvegicus; test: Selectivity ratio of IC50 for BuchE in rat serum to IC50 for AchE in rat cortex; assay type: cell-free
Summary of the method: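 IC50 ratio from modified Ellman assays. BuChE from rat serum with butyrylthiocholine iodide. AChE from rat cortex homogenate, preincubated with isoOMPA (0.04 mmol/L) to block BuChE, with acetylthiocholine iodide. Each mixture held enzyme source, sodium phosphate buffer pH 7.4 and compound at different concentrations, incubated 37 °C for 15 min.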

[4] = system: PC-12; test: Neuroprotective activity in rat PC12 cells assessed as inhibition of H2O2-induced neurotoxicity at 0.1 uM after 2 hrs by MTT assay; assay type: functional, cell-based
Summary of the method: (§1)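 Undifferentiated PC12 cells were seeded at 5000 cells/well and cultured at 37 °C under 5% CO2. They were left to attach for 1 day before […] was added. 2 h later the cells were exposed to H2O2. Viability was read by MTT (0.25 mg/mL final, 4 h), with formazan dissolved in DMSO and OD read at 570 nm.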

[5] = system: PC-12; test: Neuroprotective activity against rat PC12 cells assessed as inhibition of H2O2-induced neurotoxicity at 0.5 uM after 2 hrs by MTT assay; assay type: functional, cell-based; summary of the method: as §1

Sequence of Butyrylcholinesterase (Q9JKC1 whole entry): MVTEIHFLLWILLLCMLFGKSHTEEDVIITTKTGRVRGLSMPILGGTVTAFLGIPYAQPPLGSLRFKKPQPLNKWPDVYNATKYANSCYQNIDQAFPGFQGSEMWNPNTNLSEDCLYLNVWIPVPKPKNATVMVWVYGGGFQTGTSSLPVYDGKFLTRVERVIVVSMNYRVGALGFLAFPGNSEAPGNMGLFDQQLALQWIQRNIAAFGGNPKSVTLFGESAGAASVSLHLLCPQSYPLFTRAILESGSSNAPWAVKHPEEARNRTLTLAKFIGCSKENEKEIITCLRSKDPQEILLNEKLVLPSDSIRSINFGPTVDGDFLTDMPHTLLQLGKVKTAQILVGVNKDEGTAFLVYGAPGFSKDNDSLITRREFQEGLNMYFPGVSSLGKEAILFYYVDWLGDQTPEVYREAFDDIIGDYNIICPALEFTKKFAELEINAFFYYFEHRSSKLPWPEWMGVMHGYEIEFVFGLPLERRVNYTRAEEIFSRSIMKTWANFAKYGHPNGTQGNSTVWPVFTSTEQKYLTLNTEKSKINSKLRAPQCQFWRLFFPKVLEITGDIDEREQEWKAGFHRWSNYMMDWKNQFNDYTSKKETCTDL

Structure (SMILES): COc1cc2c(cc1OC)C(=O)C(Oc1cccc(CCN3CCCCC3)c1)C2 (stereo not given)
- pIC50 [1]: 5.81
- pIC50 [2]: 5.15
- Ratio IC50 [3]: 4.52

Structure (SMILES): COc1cc2c(cc1OC)C(=O)C(Oc1ccc(CCCN3CCCC3)cc1)C2 (stereo not given)
- pIC50 [1]: 6.68
- pIC50 [2]: 5.63
- Ratio IC50 [3]: 11.2

Structure (SMILES): COc1cc2c(cc1OC)C(=O)C(Oc1cccc(C(=O)CCN3CCCC3)c1)C2 (stereo not given)
- pIC50 [1]: 6.08
- pIC50 [2]: 4.95
- Ratio IC50 [3]: 13.3

Structure (SMILES): CCN(CC)CCCC(=O)c1ccc(OC2Cc3cc(OC)c(OC)cc3C2=O)cc1 (stereo not given)
- pIC50 [1]: 7.39
- pIC50 [2]: 4.42
- Ratio IC50 [3]: 927

Structure (SMILES): COc1cc2c(cc1OC)C(=O)C(Oc1ccc(C(=O)CCCN3CCCC3)cc1)C2 (stereo not given)
- pIC50 [1]: 7.21
- pIC50 [2]: 5.53
- Ratio IC50 [3]: 47.2

Structure (SMILES): CCN(CC)CCCCc1ccc(OC2Cc3cc(OC)c(OC)cc3C2=O)cc1 (stereo not given)
- pIC50 [1]: 6.32
- pIC50 [2]: 5.49
- Ratio IC50 [3]: 6.77

Structure (SMILES): COc1cc2c(cc1OC)C(=O)C(CC1CCN(Cc3ccccc3)CC1)C2 (stereo not given)
- Activity [4]: Active
- Activity [5]: Active

Structure (SMILES): COc1cc2c(cc1OC)C(=O)C(Oc1cccc(CCN3CCCC3)c1)C2 (stereo not given)
- pIC50 [1]: 5.75
- pIC50 [2]: 4.81
- Ratio IC50 [3]: 8.69

Structure (SMILES): COc1cc2c(cc1OC)C(=O)C(Oc1ccc(CCN3CCCCC3)cc1)C2 (stereo not given)
- pIC50 [1]: 7.30
- pIC50 [2]: 5.29
- Ratio IC50 [3]: 102

Structure (SMILES): COc1cc2c(cc1OC)C(=O)C(Oc1ccc(C(=O)CN3CCCC3)cc1)C2 (stereo not given)
- pIC50 [1]: 6.62
- pIC50 [2]: 5.76
- Ratio IC50 [3]: 7.2

Structure (SMILES): CCN(CC)CCCc1ccc(OC2Cc3cc(OC)c(OC)cc3C2=O)cc1 (stereo not given)
- pIC50 [1]: 6.56
- pIC50 [2]: 5.40
- Ratio IC50 [3]: 14.4

Structure (SMILES): CCN(CC)CCC(=O)c1cccc(OC2Cc3cc(OC)c(OC)cc3C2=O)c1 (stereo not given)
- pIC50 [1]: 5.63
- pIC50 [2]: 5.82
- Ratio IC50 [3]: 0.64

Structure (SMILES): COc1cc2c(cc1OC)C(=O)C(Oc1ccc(C(=O)CCN3CCCCC3)cc1)C2 (stereo not given)
- pIC50 [1]: 7.76
- pIC50 [2]: 5.49
- Ratio IC50 [3]: 187

Structure (SMILES): CCN(C)CC(=O)c1ccc(OC2Cc3cc(OC)c(OC)cc3C2=O)cc1 (stereo not given)
- pIC50 [1]: 7.50
- pIC50 [2]: 6.23
- Ratio IC50 [3]: 18.6

Structure (SMILES): CCN(CC)CC(=O)c1ccc(OC2Cc3cc(OC)c(OC)cc3C2=O)cc1 (stereo not given)
- pIC50 [1]: 6.55
- pIC50 [2]: 5.61
- Ratio IC50 [3]: 8.7

Structure (SMILES): COc1cc2c(cc1OC)C(=O)C(Oc1ccc(C(=O)CCN3CCCC3)cc1)C2 (stereo not given)
- pIC50 [1]: 8.38
- pIC50 [2]: 5.22
- Ratio IC50 [3]: 1450

Structure (SMILES): COc1cc2c(cc1OC)C(=O)C(Oc1ccc(CCCCN3CCCC3)cc1)C2 (stereo not given)
- pIC50 [1]: 6.38
- pIC50 [2]: 5.49
- Ratio IC50 [3]: 7.76

Structure (SMILES): CCN(CC)CCc1cccc(OC2Cc3cc(OC)c(OC)cc3C2=O)c1 (stereo not given)
- pIC50 [1]: 5.68
- pIC50 [2]: 4.95
- Ratio IC50 [3]: 5.31

Structure (SMILES): CCN(CC)CCc1ccc(OC2Cc3cc(OC)c(OC)cc3C2=O)cc1 (stereo not given)
- pIC50 [1]: 7.38
- pIC50 [2]: 4.78
- Ratio IC50 [3]: 394

Structure (SMILES): CCN(CC)CCC(=O)c1ccc(OC2Cc3cc(OC)c(OC)cc3C2=O)cc1 (stereo not given)
- pIC50 [1]: 9.11
- Activity [4]: Active
- Activity [5]: Active
- pIC50 [2]: 5.82
- Ratio IC50 [3]: 1950

Structure (SMILES): CCN(C)CCc1ccc(OC2Cc3cc(OC)c(OC)cc3C2=O)cc1 (stereo not given)
- pIC50 [1]: 7.29
- pIC50 [2]: 4.66
- Ratio IC50 [3]: 427

Structure (SMILES): COc1cc2c(cc1OC)C(=O)C(Oc1ccc(CCN3CCCC3)cc1)C2 (stereo not given)
- pIC50 [1]: 7.43
- pIC50 [2]: 4.52
- Ratio IC50 [3]: 816

Structure (SMILES): CCN(C)CCc1cccc(OC2Cc3cc(OC)c(OC)cc3C2=O)c1 (stereo not given)
- pIC50 [1]: 6.15
- pIC50 [2]: 5.06
- Ratio IC50 [3]: 12.2

Structure (SMILES): COc1cc2c(cc1OC)C(=O)C(Oc1ccc(C(=O)CCCN3CCCCC3)cc1)C2 (stereo not given)
- pIC50 [1]: 6.28
- pIC50 [2]: 5.05
- Ratio IC50 [3]: 17

Structure (SMILES): COc1cc2c(cc1OC)C(=O)C(Oc1ccc(CCCN3CCCCC3)cc1)C2 (stereo not given)
- pIC50 [1]: 6.19
- pIC50 [2]: 5.55
- Ratio IC50 [3]: 4.36

Structure (SMILES): COc1cc2c(cc1OC)C(=O)C(Oc1ccc(C(=O)CN3CCCCC3)cc1)C2 (stereo not given)
- pIC50 [1]: 6.44
- pIC50 [2]: 5.78
- Ratio IC50 [3]: 4.57

Structure (SMILES): CCN(C)CCCC(=O)c1ccc(OC2Cc3cc(OC)c(OC)cc3C2=O)cc1 (stereo not given)
- pIC50 [1]: 7.42
- pIC50 [2]: 4.57
- Ratio IC50 [3]: 715

Structure (SMILES): CCN(C)CCC(=O)c1ccc(OC2Cc3cc(OC)c(OC)cc3C2=O)cc1 (stereo not given)
- pIC50 [1]: 8.73
- pIC50 [2]: 5.35
- Ratio IC50 [3]: 2440

Source: ChEMBL document CHEMBL1156564, “2-Phenoxy-indan-1-one derivatives as acetylcholinesterase inhibitors: a study on the importance of modifications at the side chain on the activity” (Bioorg Med Chem, 2008)
